Results published in ChEMBL document CHEMBL3865794, “Novel securinine derivatives as topoisomerase I based antitumor agents” (Eur J Med Chem, 2016).

Columns and labels:
[1] = Growth inhibition of human HeLa cells after 72 hrs by MTT assay; type: functional, cell-based
Summary of the method: (§1)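 Cells seeded at 5 × 10³ per well and incubated overnight in medium with 10% FBS. Medium then replaced with fresh medium containing compound at […] for 72 h. MTT (5 mg/mL stock, 20 µL per well) added for 4 h at 37 °C, formazan dissolved in DMSO, absorbance read at 570 nm. Each dose run in parallel triplicate. IC50 taken from mean absorbance versus concentration curves.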

[2] = Growth inhibition of human SH-SY5Y cells after 72 hrs by MTT assay; type: functional, cell-based; summary of the method: as §1
[3] = Growth inhibition of human A549 cells after 72 hrs by MTT assay; type: functional, cell-based; summary of the method: as §1
[4] = Growth inhibition of human HepG2 cells after 72 hrs by MTT assay; type: functional, cell-based; summary of the method: as §1
[5] = molecular target: T1, DNA topoisomerase 1 (Homo sapiens) (UniProt P11387); experiment: Inhibition of DNA topoisomerase 1 (unknown origin) assessed as reduction in relaxation of supercoiled pBR322 plasmid DNA at 100 uM incubated for 30 mins by agarose gel electrophoresis relative to control
T1 sequence (whole entry): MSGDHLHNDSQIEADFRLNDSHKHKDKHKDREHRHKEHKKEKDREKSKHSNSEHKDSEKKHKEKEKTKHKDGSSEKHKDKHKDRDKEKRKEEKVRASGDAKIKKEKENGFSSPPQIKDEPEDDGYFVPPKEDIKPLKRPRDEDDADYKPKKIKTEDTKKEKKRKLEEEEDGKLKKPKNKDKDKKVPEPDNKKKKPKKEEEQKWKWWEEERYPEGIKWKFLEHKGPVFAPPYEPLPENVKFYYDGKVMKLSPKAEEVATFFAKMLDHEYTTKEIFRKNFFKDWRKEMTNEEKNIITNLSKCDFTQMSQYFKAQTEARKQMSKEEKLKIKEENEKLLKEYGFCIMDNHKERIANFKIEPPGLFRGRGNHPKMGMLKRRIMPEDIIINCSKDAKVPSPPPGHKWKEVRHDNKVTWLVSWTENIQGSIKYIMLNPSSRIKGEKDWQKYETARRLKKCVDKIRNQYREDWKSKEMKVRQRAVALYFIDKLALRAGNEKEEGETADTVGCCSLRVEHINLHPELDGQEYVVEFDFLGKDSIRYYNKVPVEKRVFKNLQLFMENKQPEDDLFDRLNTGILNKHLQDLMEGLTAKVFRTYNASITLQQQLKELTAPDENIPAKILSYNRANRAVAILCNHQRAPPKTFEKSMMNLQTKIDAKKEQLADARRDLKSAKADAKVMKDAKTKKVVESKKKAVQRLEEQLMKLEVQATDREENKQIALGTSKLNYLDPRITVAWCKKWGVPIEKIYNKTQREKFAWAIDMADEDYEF
Summary of the method: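 Supercoiled pBR322 DNA incubated with Topo I in the presence or absence of compound for 30 min at 37 °C. Reaction stopped with dye solution of bromophenol blue, xylene cyanol and glycerol. Products run on 1% agarose in 1× TAE for 40 min, then EB-stained and UV-imaged. Inhibition rate derived from gel gray-scale analysis relative to control. Camptothecin served as positive control.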

| Compound | IC50 ([1]; hela) [µM] | IC50 ([2]; sh-sy5y) [µM] | IC50 ([3]; a549) [µM] | IC50 ([4]; hepg2) [µM] | IC50 ([1]; Homo sapiens, HeLa, 72 h) [µM] | IC50 ([2]; Homo sapiens, SH-SY5Y, 72 h) [µM] | IC50 ([3]; Homo sapiens, A549, 72 h) [µM] | IC50 ([4]; Homo sapiens, HepG2, 72 h) [µM] | inhibition [5] [%] |
| --- | --- | --- | --- | --- | --- | --- | --- | --- | --- |
| N#Cc1ccc(C(O)C2=C3C=C[C@@H]4C[C@@]3(OC2=O)[C@H]2CCCCN42)cc1 (stereo in doubt; 4a-5-a) | 13.1 | 18.9 | 6.2 | 14.1 |  |  |  |  |  |
| N#Cc1ccccc1C(O)C1=C2C=C[C@@H]3C[C@@]2(OC1=O)[C@H]1CCCCN31 (some centres not stated) |  |  |  |  | 14.9 | 21.9 | 7.01 | 11.1 | 38.4 |
| O=C1O[C@@]23C[C@@H](C=CC2=C1C(O)c1ccc(Cl)cc1)N1CCCC[C@@H]13 (stereo in doubt; 4a-3-a) | 12.5 | 20.1 | 6.18 | 13.1 |  |  |  |  |  |
| O=C1O[C@@]23C[C@@H](C=CC2=C1C(O)c1ccc(O)cc1)N1CCCC[C@@H]13 (some centres not stated) |  |  |  |  | 18.9 | 23 | 6.99 | 17.1 | 31.8 |
| O=C1O[C@@]23C[C@@H](C=CC2=C1C(O)c1ccccc1[N+](=O)[O-])N1CCCC[C@@H]13 (some centres not stated) |  |  |  |  | 8.11 | 8.69 | 3.91 | 6.78 | 40.6 |
| COc1ccc(C(O)C2=C3C=C[C@@H]4C[C@@]3(OC2=O)[C@H]2CCCCN42)cc1 (some centres not stated) |  |  |  |  | 10 | 22.5 | 10 | 17.8 | 31.6 |
| O=C1O[C@@]23C[C@@H](C=CC2=C1C(O)c1ccc(C(F)(F)F)cc1)N1CCCC[C@@H]13 (stereo in doubt; 4a-6-a) | 8.8 | 8.27 | 2.78 | 2.23 |  |  |  |  |  |
| N#Cc1cccc(C(O)C2=C3C=C[C@@H]4C[C@@]3(OC2=O)[C@H]2CCCCN42)c1 (some centres not stated) |  |  |  |  | 15.6 | 24.9 | 7.08 | 17.9 | 34.7 |
| O=C1O[C@@]23C[C@@H](C=CC2=C1C(O)c1ccccc1Cl)N1CCCC[C@@H]13 (some centres not stated) |  |  |  |  | 10.4 | 19.9 | 7.01 | 9.16 | 42.4 |
| O=C1O[C@@]23C[C@@H](C=CC2=C1C(O)c1ccc(F)cc1F)N1CCCC[C@@H]13 (some centres not stated) |  |  |  |  | 14.9 | 22.1 | 5.18 | 13.6 | 37.4 |
| O=C1O[C@@]23C[C@@H](C=CC2=C1C(O)c1cccc(Br)c1)N1CCCC[C@@H]13 (some centres not stated) |  |  |  |  | 19.1 | 20.2 | 9.01 | 15.1 | 34.7 |
| O=C1O[C@@]23C[C@@H](C=CC2=C1C(O)c1ccccc1Br)N1CCCC[C@@H]13 (some centres not stated) |  |  |  |  | 12.7 | 23.1 | 7.11 | 12.6 | 39.2 |
| O=C1O[C@@]23C[C@@H](C=CC2=C1C(O)c1cccc([N+](=O)[O-])c1)N1CCCC[C@@H]13 (some centres not stated) |  |  |  |  | 9.98 | 8.7 | 4.04 | 6.77 | 36.2 |
| O=C1O[C@@]23C[C@@H](C=CC2=C1C(O)c1ccc(Cl)cc1)N1CCCC[C@@H]13 (stereo in doubt; 4a-3-b) | 12.5 | 19.9 | 6.2 |  |  |  |  |  |  |
| O=C1O[C@@]23C[C@@H](C=CC2=C1C(O)c1ccc(Br)cc1)N1CCCC[C@@H]13 (stereo in doubt; 4a-4) [listing 1 of 2 here] |  |  |  |  | 12.8 | 22.3 | 6.32 | 14.1 |  |
| O=C1O[C@@]23C[C@@H](C=CC2=C1C(O)c1ccc(Br)cc1)N1CCCC[C@@H]13 (stereo in doubt; 4a-4-a) | 12.8 | 22.4 | 6.24 |  |  |  |  |  |  |

| Compound | IC50 ([1]; hela) [µM] | IC50 ([2]; sh-sy5y) [µM] | IC50 ([3]; a549) [µM] | IC50 ([4]; hepg2) [µM] | IC50 ([1]; Homo sapiens, HeLa, 72 h) [µM] | IC50 ([2]; Homo sapiens, SH-SY5Y, 72 h) [µM] | IC50 ([3]; Homo sapiens, A549, 72 h) [µM] | IC50 ([4]; Homo sapiens, HepG2, 72 h) [µM] | inhibition [5] [%] |
| --- | --- | --- | --- | --- | --- | --- | --- | --- | --- |
| N#Cc1ccc(C(O)C2=C3C=C[C@@H]4C[C@@]3(OC2=O)[C@H]2CCCCN42)cc1 (stereo in doubt; 4a-5) [listing 1 of 2 here] |  |  |  |  | 13 | 18.9 | 6.22 | 14.2 |  |
| O=C1O[C@@]23C[C@@H](C=CC2=C1C(O)c1ccc(F)cc1)N1CCCC[C@@H]13 (stereo in doubt; 4a-2-b) | 12.7 | 19 | 5.09 | 10.1 |  |  |  |  |  |
| O=C1O[C@@]23C[C@@H](C=CC2=C1C(O)c1ccc([N+](=O)[O-])cc1[N+](=O)[O-])N1CCCC[C@@H]13 (some centres not stated) |  |  |  |  | 7.11 | 8.71 | 11.5 | 5.98 | 43.1 |
| N#Cc1ccc(C(O)C2=C3C=C[C@@H]4C[C@@]3(OC2=O)[C@H]2CCCCN42)cc1 (stereo in doubt; 4a-5-b) | 12.1 | 18.9 |  | 14.1 |  |  |  |  |  |
| O=C1O[C@@]23C[C@@H](C=CC2=C1C(O)c1ccc(Br)cc1)N1CCCC[C@@H]13 (stereo in doubt; 4a-4-b) |  | 22.3 | 6.3 | 14.1 |  |  |  |  |  |
| O=C1O[C@@]23C[C@@H](C=CC2=C1C(O)c1cccc(F)c1)N1CCCC[C@@H]13 (some centres not stated) |  |  |  |  | 16.8 | 27.1 | 8.01 | 16.1 | 34.9 |
| O=C1O[C@@]23C[C@@H](C=CC2=C1C(O)c1ccc(F)cc1)N1CCCC[C@@H]13 (stereo in doubt; 4a-2) [listing 1 of 2 here] |  |  |  |  |  |  |  |  | 49.8 |
| N#Cc1ccc(C(O)C2=C3C=C[C@@H]4C[C@@]3(OC2=O)[C@H]2CCCCN42)cc1 (stereo in doubt; 4a-5) [listing 2 of 2 here] |  |  |  |  |  |  |  |  | 45.7 |
| O=C1O[C@@]23C[C@@H](C=CC2=C1C(O)c1ccc(C(F)(F)F)cc1)N1CCCC[C@@H]13 (stereo in doubt; 4a-6) |  |  |  |  |  |  |  |  | 53.6 |
| O=C1O[C@@]23C[C@@H](C=CC2=C1C(O)c1ccc(F)cc1)N1CCCC[C@@H]13 (stereo in doubt; 4a-2) [listing 2 of 2 here] |  |  |  |  | 12.8 | 19.8 | 5.01 | 10.1 |  |
| O=C1O[C@@]23C[C@@H](C=CC2=C1C(O)c1ccc(F)cc1)N1CCCC[C@@H]13 (stereo in doubt; 4a-2-a) | 12.8 | 19.1 | 4.95 | 10 |  |  |  |  |  |
| O=C1O[C@@]23C[C@@H](C=CC2=C1C(O)c1ccc(Br)cc1)N1CCCC[C@@H]13 (stereo in doubt; 4a-4) [listing 2 of 2 here] |  |  |  |  |  |  |  |  | 47.1 |
| O=C1O[C@@]23C[C@@H](C=CC2=C1C(O)c1ccc(C(F)(F)F)cc1)N1CCCC[C@@H]13 (stereo in doubt; 4a-6-b) | 9.08 | 8.62 | 3.01 | 2.57 |  |  |  |  |  |
| O=C1O[C@@]23C[C@@H](C=CC2=C1C(O)c1ccc(Cl)cc1)N1CCCC[C@@H]13 (stereo in doubt; 4a-3) [listing 1 of 2 here] |  |  |  |  |  |  |  |  | 48.9 |
| O=C1O[C@@]23C[C@@H](C=CC2=C1C(O)c1ccc(Cl)cc1)N1CCCC[C@@H]13 (stereo in doubt; 4a-3) [listing 2 of 2 here] |  |  |  |  | 13 | 20 | 6.21 | 13 |  |
